ChEMBL document CHEMBL1208778, “Synthesis and anti-cancer activity of chalcone linked imidazolones” (2010)
Each block holds one compound with its values, some of them ahead of it.

Columns and labels:
Format in all cases: functional
[1] = Growth inhibition of human RPMI8266 cells
Outline: (§1)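 Five-dose testing was run within the NCI (Bethesda) in vitro Anticancer Screen Program on a panel of 53 human tumour cell lines from nine cancer types. Growth inhibition is reported as GI50.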

[2] = system: K562; assay: Growth inhibition of human K562 cells; outline: as §1
[3] = system: A549; assay: Growth inhibition of human A549 cells; outline: as §1
[4] = system: EKVX; assay: Growth inhibition of human EKVX cells; outline: as §1
[5] = system: HOP-62; assay: Growth inhibition of human HOP62 cells; outline: as §1
[6] = system: HOP-92; assay: Growth inhibition of human HOP92 cells; outline: as §1
[7] = system: NCI-H226; assay: Growth inhibition of human NCI-H226 cells; outline: as §1
[8] = system: NCI-H23; assay: Growth inhibition of human NCI-H23 cells; outline: as §1
[9] = system: NCI-H322M; assay: Growth inhibition of human NCI-H322M cells; outline: as §1
[10] = system: NCI-H460; assay: Growth inhibition of human NCI-H460 cells; outline: as §1
[11] = system: NCI-H522; assay: Growth inhibition of human NCI-H522 cells; outline: as §1
[12] = system: COLO 205; assay: Growth inhibition of human COLO205 cells; outline: as §1
[13] = system: HCC 2998; assay: Growth inhibition of human HCC2998 cells; outline: as §1
[14] = system: HCT-116; assay: Growth inhibition of human HCT116 cells; outline: as §1
[15] = system: HCT-15; assay: Growth inhibition of human HCT15 cells; outline: as §1
[16] = system: HT-29; assay: Growth inhibition of human HT-29 cells; outline: as §1
[17] = system: KM12; assay: Growth inhibition of human KM12 cells; outline: as §1
[18] = system: SW-620; assay: Growth inhibition of human SW620 cells
Outline: (§2)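 Compounds that passed a preliminary screen were tested at five doses in the NCI (Bethesda) in vitro Anticancer Screen Program against a 53-line human tumour panel spanning leukemia, lung, colon, CNS, melanoma, ovarian, renal, prostate and breast. Growth inhibition is reported as GI50.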

[19] = system: SF-268; assay: Growth inhibition of human SF268 cells; outline: as §1
[20] = system: SF-295; assay: Growth inhibition of human SF295 cells; outline: as §1
[21] = system: SF-539; assay: Growth inhibition of human SF539 cells; outline: as §1
[22] = system: SNB-19; assay: Growth inhibition of human SNB19 cells; outline: as §2
[23] = system: SNB-75; assay: Growth inhibition of human SNB75 cells; outline: as §2
[24] = system: U-251; assay: Growth inhibition of human U251 cells; outline: as §2
[25] = system: A498; assay: Growth inhibition of human A498 cells; outline: as §1
[26] = system: 786-0; assay: Growth inhibition of human 786-0 cells; outline: as §1
[27] = system: ACHN; assay: Growth inhibition of human ACHN cells; outline: as §1
[28] = system: CAKI-1; assay: Growth inhibition of human Caki1 cells; outline: as §1
[29] = system: RXF 393; assay: Growth inhibition of human RXF393 cells; outline: as §1
[30] = system: SN12C; assay: Growth inhibition of human SN12C cells; outline: as §2
[31] = system: TK-10; assay: Growth inhibition of human TK10 cells; outline: as §2
[32] = system: UO-31; assay: Growth inhibition of human UO31 cells; outline: as §2
[33] = system: PC-3; assay: Growth inhibition of human PC3 cells; outline: as §1
[34] = system: OVCAR-3; assay: Growth inhibition of human OVCAR-3 cells; outline: as §1
[35] = system: OVCAR-4; assay: Growth inhibition of human OVCAR4 cells; outline: as §1
[36] = system: OVCAR-5; assay: Growth inhibition of human OVCAR5 cells; outline: as §1
[37] = system: OVCAR-8; assay: Growth inhibition of human OVCAR8 cells; outline: as §1
[38] = system: NCI/ADR-RES; assay: Growth inhibition of human NCI/ADR-RES cells; outline: as §1
[39] = system: SK-OV-3; assay: Growth inhibition of human SKOV3 cells; outline: as §2
[40] = system: MCF7; assay: Growth inhibition of human MCF7 cells; outline: as §1
[41] = system: MDA-MB-231; assay: Growth inhibition of human MDA-MB-231 cells; outline: as §1
[42] = Growth inhibition of human Hs 578T cells; outline: as §1
[43] = system: BT-549; assay: Growth inhibition of human BT549 cells; outline: as §1
[44] = system: T47D; assay: Growth inhibition of human T47D cells; outline: as §2
[45] = system: LOX IMVI; assay: Growth inhibition of human LOXIMVI cells; outline: as §1
[46] = system: Malme-3M; assay: Growth inhibition of human MALME-3M cells; outline: as §1
[47] = system: M14; assay: Growth inhibition of human M14 cells; outline: as §1
[48] = system: MDA-MB-435; assay: Growth inhibition of human MDA-MB-435 cells; outline: as §1
[49] = system: SK-MEL-2; assay: Growth inhibition of human SK-MEL-2 cells; outline: as §1
[50] = system: SK-MEL-28; assay: Growth inhibition of human SK-MEL-28 cells; outline: as §1
[51] = system: SK-MEL-5; assay: Growth inhibition of human SK-MEL-5 cells; outline: as §1
[52] = system: UACC-257; assay: Growth inhibition of human UACC257 cells; outline: as §2
[53] = system: UACC-62; assay: Growth inhibition of human UACC62 cells; outline: as §2
[54] = system: MCF7; assay: Cell cycle arrest in human MCF7 cells assessed as accumulation at G0 phase at 10 uM after 24 hrs by FACS analysis
Outline: (§3)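 MCF-7 breast carcinoma cells were exposed to 10 µM test compound for 24 h, with DMSO as the vehicle control. Cell-cycle distribution was read by FACS as the percentage of cells in G0, G1, S and G2/M.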

[55] = system: MCF7; assay: Cell cycle arrest in human MCF7 cells assessed as accumulation at G1 phase at 10 uM after 24 hrs by FACS analysis; outline: as §3
[56] = system: MCF7; assay: Cell cycle arrest in human MCF7 cells assessed as accumulation at S phase at 10 uM after 24 hrs by FACS analysis; outline: as §3
[57] = system: MCF7; assay: Cell cycle arrest in human MCF7 cells assessed as accumulation at G2/M phase at 10 uM after 24 hrs by FACS analysis; outline: as §3
[58] = system: MCF7; assay: Cell cycle arrest in human MCF7 cells assessed as accumulation at G0 phase at 30 uM after 24 hrs by FACS analysis
Outline: (§4)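 MCF-7 cells were treated at 30 µM for 24 h alongside a DMSO control. Fractions in G0, G1, S and G2/M phases were measured by FACS, and values are means of three experiments.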

[59] = system: MCF7; assay: Cell cycle arrest in human MCF7 cells assessed as accumulation at G1 phase at 30 uM after 24 hrs by FACS analysis; outline: as §4
[60] = system: MCF7; assay: Cell cycle arrest in human MCF7 cells assessed as accumulation at S phase at 30 uM after 24 hrs by FACS analysis; outline: as §4
[61] = system: MCF7; assay: Cell cycle arrest in human MCF7 cells assessed as accumulation at G2/M phase at 30 uM after 24 hrs by FACS analysis; outline: as §4

GI50 [2]: 500 nM | GI50 [3]: 4030 nM | GI50 [7]: 14600 nM | GI50 [8]: 1430 nM | GI50 [9]: 2020 nM | GI50 [10]: 1400 nM | GI50 [11]: 950 nM | GI50 [12]: 1510 nM | GI50 [13]: 1260 nM | GI50 [14]: 330 nM | GI50 [15]: 1130 nM | GI50 [16]: 660 nM | GI50 [18]: 390 nM | GI50 [24]: 630 nM | GI50 [26]: 1380 nM | GI50 [27]: 1600 nM | GI50 [33]: 3260 nM | GI50 [34]: 1230 nM | GI50 [35]: 1880 nM | GI50 [36]: 1880 nM | GI50 [37]: 1620 nM | GI50 [39]: 3270 nM | GI50 [40]: 310 nM | GI50 [41]: 2170 nM | GI50 [43]: 1930 nM | GI50 [44]: 2190 nM | GI50 [48]: 1200 nM | GI50 [49]: 2060 nM | GI50 [50]: 1740 nM | GI50 [51]: 1400 nM
Structure (SMILES): COc1cc(/C=C/C(=O)c2cccc(-n3cc(-c4ccccc4)[nH]c3=O)c2)cc(OC)c1OC
GI50 [1]: 620 nM | GI50 [4]: 2300 nM | GI50 [5]: 4120 nM | GI50 [6]: 10800 nM | GI50 [17]: 1370 nM | GI50 [19]: 1920 nM | GI50 [20]: 1900 nM | GI50 [21]: 1680 nM | GI50 [22]: 2350 nM | GI50 [23]: 4470 nM | GI50 [25]: 2650 nM | GI50 [28]: 1750 nM | GI50 [29]: 1710 nM | GI50 [30]: 2090 nM | GI50 [31]: 3020 nM | GI50 [32]: 1510 nM | GI50 [38]: 1100 nM | GI50 [42]: 3410 nM | GI50 [45]: 480 nM | GI50 [46]: 1310 nM | GI50 [47]: 1350 nM | GI50 [52]: 1520 nM | GI50 [53]: 1520 nM | Activity [54]: 8.19% | Activity [55]: 54.85% | Activity [56]: 17.5% | Activity [57]: 19.46% | Activity [58]: 52.34% | Activity [59]: 39.08% | Activity [60]: 5.6% | Activity [61]: 3.02%

GI50 [2]: 400 nM | GI50 [3]: 3550 nM | GI50 [7]: 2310 nM | GI50 [8]: 2780 nM | GI50 [9]: 2520 nM | GI50 [10]: 2410 nM | GI50 [11]: 1650 nM | GI50 [12]: 2290 nM | GI50 [13]: 13700 nM | GI50 [14]: 1230 nM | GI50 [15]: 2330 nM | GI50 [16]: 1900 nM | GI50 [18]: 1620 nM | GI50 [24]: 580 nM | GI50 [26]: 1570 nM | GI50 [27]: 1840 nM | GI50 [34]: 1560 nM | GI50 [35]: 2210 nM | GI50 [36]: 2190 nM | GI50 [37]: 990 nM | GI50 [39]: 4210 nM | GI50 [40]: 1270 nM | GI50 [41]: 3350 nM | GI50 [43]: 1450 nM | GI50 [44]: 1920 nM | GI50 [48]: 2060 nM | GI50 [49]: 2070 nM | GI50 [50]: 3640 nM | GI50 [51]: 1530 nM
Structure (SMILES): O=C(/C=C/c1cccc(O)c1)c1cccc(-n2cc(-c3ccc(Cl)cc3)[nH]c2=O)c1
GI50 [1]: 1550 nM | GI50 [4]: 2400 nM | GI50 [5]: 2360 nM | GI50 [6]: 1600 nM | GI50 [17]: 1340 nM | GI50 [19]: 1780 nM | GI50 [20]: 1790 nM | GI50 [21]: 1680 nM | GI50 [22]: 1920 nM | GI50 [23]: 1460 nM | GI50 [25]: 3710 nM | GI50 [28]: 1720 nM | GI50 [29]: 1510 nM | GI50 [30]: 1950 nM | GI50 [31]: 2830 nM | GI50 [32]: 550 nM | GI50 [38]: 2200 nM | GI50 [42]: 4000 nM | GI50 [45]: 1570 nM | GI50 [46]: 1830 nM | GI50 [47]: 2010 nM | GI50 [52]: 4070 nM | GI50 [53]: 1850 nM | Activity [54]: 3.1% | Activity [55]: 59.35% | Activity [56]: 13.92% | Activity [57]: 23.63% | Activity [58]: 17.17% | Activity [59]: 58.33% | Activity [60]: 13.7% | Activity [61]: 10.8%
